Assay outcomes (PubChem)
MrgX1 ag – activates human MrgX1 receptor signaling; 0.44% of 310,000 active; MrgX1-HEK293 cells, Fluo-4 calcium fluorescence, agonist mode; hits give high values; B-score at 10 µM; Q96LB2; AID 588627;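 active = calcium response B-score plate-corrected fluorescence ratio at least 3 library SD, with starting fluorescence B-score inside 5 SD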
Target sequence (Q96LB2 whole entry, looked up): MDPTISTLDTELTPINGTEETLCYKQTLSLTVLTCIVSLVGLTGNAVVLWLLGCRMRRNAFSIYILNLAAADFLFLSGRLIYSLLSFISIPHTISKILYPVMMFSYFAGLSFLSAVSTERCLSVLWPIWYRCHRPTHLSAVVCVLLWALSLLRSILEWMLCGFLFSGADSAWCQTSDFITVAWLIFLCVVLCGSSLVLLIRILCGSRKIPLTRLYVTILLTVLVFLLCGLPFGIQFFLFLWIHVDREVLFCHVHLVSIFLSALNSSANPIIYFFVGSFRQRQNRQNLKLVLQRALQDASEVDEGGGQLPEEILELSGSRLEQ
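System: HEK293 cells stably expressing human MrgX1 receptor; Dosing: test compound in the initial addition of three; Schedule: overnight plating, then 30 min 37 °C plus 30 min room-temperature dye loading; Detection: kinetic calcium dye fluorescence, Fluo-4 NW; Controls: per-plate positive and negative controls for Z′ factor.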
MrgX1 PAM – human MrgX1 positive allosteric modulation, primary screen; 0.63% of 310,000 active; Q96LB2; MrgX1-HEK293, Fluo-4 calcium flux, FDSS; hits give high values; B-score at 10 µM;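 active = plate-corrected calcium response at least 3 library SD above typical, normal starting fluorescence, not activating the receptor alone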;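 note: compound read alongside a low EC10 to EC30 dose of BAM8-22 agonist; peak minus trough fluorescence over baseline measured at the second addition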
RGS4 pot – RGS4 potentiation or activation; B-score at 10 µM; 0.92% of 310,000 active; HEK293 M3R/inducible RGS4, carbachol calcium flux Fluo4; hits give low values;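 active = B-score of the integrated calcium signal more than 4 SD below the library mean, with starting fluorescence not abnormally high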;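 note: negative B-score means reduced calcium response which marks RGS4 activation or potentiation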
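Material: Inducible-RGS4 HEK293 cells carrying M3 receptor; also added: carbachol at ECmax as muscarinic agonist stimulus; incubation: compound preincubation 20 min at room temperature before agonist; signal: Fluo4-AM (2 µM) calcium-flux fluorescence, kinetic read; measure: integrated calcium ratio converted to B score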
RGS4 inh – inhibitors of human RGS4; HEK293 M3R/RGS4 inducible, Fluo-4 calcium flux; hits give high values; triggered by carbachol at its EC20; B-score at 10 µM; 0.45% of 310,000 active; P49798;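 active = B-score, a plate-corrected calcium signal, over three deviations above library mean, with baseline fluorescence within five deviations of library mean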;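 note: RGS4 expression induced by doxycycline in cells with stable M3 receptor; B-score is computed from the integrated fluorescence ratio over baseline after carbachol; higher B-score means a larger calcium signal and so more RGS4 inhibition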
Target sequence (P49798 whole entry, looked up): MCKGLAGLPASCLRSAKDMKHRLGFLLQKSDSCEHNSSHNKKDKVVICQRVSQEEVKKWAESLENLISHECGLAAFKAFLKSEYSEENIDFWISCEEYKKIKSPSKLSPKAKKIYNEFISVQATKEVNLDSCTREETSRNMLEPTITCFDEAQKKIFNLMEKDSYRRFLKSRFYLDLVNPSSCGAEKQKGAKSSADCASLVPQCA
MrgX1 antagonist – human MrgX1 receptor antagonism, primary screen; Q96LB2; MRGX1-HEK293 calcium flux, Fluo-4, BAM8-22 antagonism; hits give low values; B-score at 10 µM; 1.3% of 310,000 active; AID 588676;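 active = calcium-response B-score plate-corrected more than 3 library SD below zero, starting fluorescence within 5 deviations, no agonist response on first addition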;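 note: peak minus trough fluorescence over baseline after final BAM8-22 challenge near maximal dose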
* marks the source's active call; other numbers are inactive results; i = inactive; / = no result given. Compounds with a hit are over-represented: about 3.5% of the library has one in this group of screens.

SMILES | MrgX1 ag | MrgX1 PAM | RGS4 pot | RGS4 inh | MrgX1 antagonist
CCOC(=O)c1nn(-c2ccccc2)c2nc(-c3ccc(OC)cc3)c(C#N)c(=O)n12 | i | i | i | i | -4.9*
CCOC(=O)C1=C(C)N=c2s/c(=C/c3cccc([N+](=O)[O-])c3O)c(=O)n2C1c1ccc(OC)cc1OC (centres undefined) | i | i | -8.4* | i | i
O=C(c1ccc(S(=O)(=O)N2CCOCC2)cc1)N1CCN(c2ccccc2F)CC1 | i | i | i | i | i
CCc1ccc(S(=O)(=O)/N=C2\C=CC(=O)c3ccccc32)cc1 | i | i | i | i | i
CCOc1ccccc1CN1CCCC(C(=O)Nc2cccc(-n3cccn3)c2)C1 (centres undefined) | i | i | -7* | i | i
CCC[n+]1c2ccccc2cc2ccccc21 | 26* | i | i | i | i
CCCCN1CC[C@H]2C=CC[C@@H](C(=O)Nc3ccccc3)[C@H]2C1=O | i | i | i | i | i
Cc1cccn2c(=O)c3cc(C(=O)NCCc4ccccc4)c(=N)n(Cc4ccco4)c3nc12 | i | i | -8.6* | i | i
Cc1ccc(C(C)C)c(OCc2nn(CC(=O)c3ccc(Cl)cc3)c3[n+]2CCCCC3)c1 | i | i | -7.4* | i | i
Cn1c(-c2c(N)n(CCc3ccccc3)c3nc4ccccc4nc23)nc2ccccc21 | 29* | i | i | i | i
CCC/C=C(\CCC)C(NS(=O)(=O)c1cccc2cccnc12)c1ccc(C(=O)OC)cc1 (centres undefined) | i | i | i | i | i
CC1=C([N+](=O)[O-])C(c2ccccc2C(F)(F)F)NC(=O)N1C (centres undefined) | i | i | i | i | i
Cc1ccc(NC(=O)CCSc2nc(C)cc(C)n2)cc1 | i | i | i | i | i
O=C(CNC1CCCCCC1)Nc1ccc(N2CCCC2)cc1 | i | i | i | i | i
O=C(CSc1nnc(CNc2ccc(F)cc2)n1Cc1ccccc1)NCc1ccccc1 | i | i | i | i | -6.4*
O=C(CCl)c1ccc2c(c1)CCN2C(=O)C1CC1 | 33* | i | i | 7.1* | i
COc1ccc(NC(=S)NCc2ccco2)c(OC)c1 | i | i | i | i | i
CCCOC(=O)c1ccc(Oc2coc3c(CN(CC)CC)c(O)ccc3c2=O)cc1 | i | i | -8.6* | i | i
CCCCc1cc(C(=O)Cc2ccccn2)c(O)cc1O | i | i | i | i | i
COc1ccccc1-n1cc(CN2CCN(CC(C)C)C(CCO)C2)cn1 (centres undefined) | i | i | i | i | -5.8*
Cc1noc(C)c1COC(=O)c1cccc(S(=O)(=O)N2c3ccccc3CC2C)c1 (centres undefined) | i | i | -7.4* | i | i
Cc1cc(C)cc(N(CCC#N)C(=O)COC(=O)c2ccccc2SCC(=O)N2CCCC2)c1 | i | i | -7.1* | i | i
OCCOCCN1CCN(C2=Nc3ccccc3Sc3ccccc32)CC1 | i | i | i | i | i
Nc1ccc(C(=O)N2CCN(S(=O)(=O)c3ccc4c(c3)OCCO4)CC2)cc1[N+](=O)[O-] | i | i | i | i | i
CC(C)(C)C1CCc2c(C(=O)N/N=C/c3cccs3)csc2C1 (centres undefined) | i | i | i | i | i
SMILES | MrgX1 ag | MrgX1 PAM | RGS4 pot | RGS4 inh | MrgX1 antagonist
CN(C)C(/C=C/Nc1ccc(F)cc1)=C(C#N)C#N | i | i | i | i | i
O=C(NCCCN1CCCC1)c1ccc2c(c1)N(Cc1ccc(F)cc1)C(=O)c1ccccc1S2=O (centres undefined) | i | i | i | i | i
CCO[C@@H]1OC(C(=O)NCc2ccccc2)=C[C@H](c2coc3ccccc3c2=O)[C@H]1CCCO | i | i | i | i | -5.9*
Cc1cc(NS(=O)(=O)c2ccc(NC(=S)NC(=O)c3cccc(S(=O)(=O)N(C)C)c3)cc2)no1 | i | 14* | i | i | i
O=C(CCCCCNc1nc(=S)[nH]c2ccccc12)NCCc1ccc(Cl)cc1 | i | 9.7* | i | i | i
COc1ccc2nc(NC(=O)C3=NN(c4ccccc4)C(=O)CC3)sc2c1 | i | i | i | i | -5.6*
CC(C)NS(=O)(=O)c1ccc(OCC(=O)N2CCc3ccccc3C2)cc1 | i | i | i | i | i
O=C(CSc1nnc(-c2cccnc2)o1)Nc1ccccc1F | i | i | i | i | i
N/C(Cc1ccc(Cl)cc1Cl)=N\OC(=O)c1cccs1 | i | i | i | i | -7.9*
CCCCn1c(NC(=O)c2ccc(F)cc2)c(C#N)c2nc3ccccc3nc21 | 54* | i | i | i | i
Cc1cccc(C)c1-n1cccc1/C=C1\SC(=S)N(c2cccc(C(=O)O)c2)C1=O | i | i | -7.6* | i | i
CS(=O)(=O)c1nc(-c2cccs2)cc(C(F)(F)F)n1 | 36* | i | i | i | i
CCC1=NN(C(=O)c2ccc(Cl)cc2)C(O)(c2ccc(C)cc2)C1 (centres undefined) | i | 7.3* | i | i | i
Cc1ccc(C(=O)Nc2ccc(S(=O)(=O)Nc3cnc4ccccc4n3)cc2)cc1 | i | i | i | i | i
Cc1ccsc1-c1nc(CN2CCCC2c2ccc(F)cc2)c(C)o1 (centres undefined) | i | i | i | i | i
Cc1ccc(-c2csc(N/N=C/C=C/c3ccccc3)n2)cc1 | i | i | i | i | -5.4*
COc1ccc(-c2nc3ccccn3c2NC2CCCCC2)cc1SC1CCCCC1 | i | i | -7.9* | i | i
CCN1C(=O)C(CC(=O)Nc2ccc(Br)cc2)N(CCCc2ccccc2)C1=S (centres undefined) | i | i | i | i | i
CCOC(=O)C1=NN(C(=O)c2cccc(Br)c2)C(O)(C(C)(C)C)C1 (centres undefined) | 96* | i | i | i | i
Cc1ccccc1CC1(CO)CCCN(C(=O)c2ccccc2N(C)C)C1 (centres undefined) | i | i | i | i | i
NC(=O)C(CC(=O)O)NC(=O)[C@@H]1CCOc2c(I)cc([N+](=O)[O-])cc2C(=O)N[C@@H](CCC(=O)O)C(=O)N[C@@H](CO)C(=O)N1 (some centres undefined) | i | i | / | / | -6.1*
O=C(Nc1cccnc1)c1cc(-c2ccccc2)on1 | i | i | i | i | i
CCOc1ccccc1NC(=O)CSc1ccc(-c2ccco2)nn1 | i | i | i | i | i
CSc1ccc(C2C(C#N)=C(N)Oc3c2ccc(=O)c2c(C)oc(C)c32)cc1 (centres undefined) | i | 9.8* | i | i | i
Cc1onc(-c2c(Cl)cccc2Cl)c1/C(N)=N/OC(=O)C1CC1 | i | i | i | i | i
CCOC(=O)c1nn(-c2ccc(Cl)cc2Cl)c(=N)c(C#N)c1C | i | i | i | i | -7.5*
